Reference: ChEMBL document CHEMBL5108057, “Development of MAO-A and 5-HT2AR Dual Inhibitors with Improved Antidepressant Activity” (J Med Chem, 2022)
The source made the active and inactive calls. The calls are words filed in the database; no cut-off is given here.

Columns and labels:
[1] = Inhibition of 5-HT2AR mRNA expression in zebra fish AB assessed as fold decrease in 2 delta delta CT level at 1 uM by RT-qPCR method relative to control; format: functional, Danio rerio
Method in brief: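 Total RNA from zebrafish was extracted with Trizol and reverse-transcribed with MMLV. SYBR Green qPCR: 95 °C 2 min; 40 cycles of 95, 60 and 72 °C, 30 s each; then 72 °C for 5 min. 5-HT2AR was normalized to GAPDH by the 2^−ΔΔCT method; mean ± SD, n = 3.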

[2] = molecular target: T1, Amine oxidase [flavin-containing] A (Homo sapiens, UniProt P21397); experiment: Inhibition of MAO-A (unknown origin) using p-tyramine as substrate preincubated for 15 mins followed by substrate addition and measured after 15 mins by Amplex red fluorescence based microplate reader assay
T1 sequence (P21397 whole entry): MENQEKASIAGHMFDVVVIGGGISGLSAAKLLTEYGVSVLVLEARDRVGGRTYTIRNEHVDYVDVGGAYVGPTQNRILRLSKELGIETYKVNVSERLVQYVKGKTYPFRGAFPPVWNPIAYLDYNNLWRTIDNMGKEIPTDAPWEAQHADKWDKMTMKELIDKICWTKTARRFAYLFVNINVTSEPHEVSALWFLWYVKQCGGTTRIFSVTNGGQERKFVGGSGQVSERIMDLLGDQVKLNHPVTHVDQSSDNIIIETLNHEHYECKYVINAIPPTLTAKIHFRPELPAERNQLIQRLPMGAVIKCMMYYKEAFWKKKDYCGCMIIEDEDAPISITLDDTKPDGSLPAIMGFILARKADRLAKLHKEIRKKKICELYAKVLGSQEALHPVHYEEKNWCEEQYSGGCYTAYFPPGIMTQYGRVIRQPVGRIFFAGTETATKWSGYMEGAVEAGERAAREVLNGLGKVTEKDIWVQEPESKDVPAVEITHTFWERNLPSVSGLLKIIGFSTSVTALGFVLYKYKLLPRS

[3] = molecular target: T2, Amine oxidase [flavin-containing] B (Homo sapiens, UniProt P27338); experiment: Inhibition of MAO-B (unknown origin) using p-tyramine as substrate preincubated for 15 mins followed by substrate addition and measured after 15 mins by Amplex red fluorescence based microplate reader assay
T2 sequence (P27338 whole entry): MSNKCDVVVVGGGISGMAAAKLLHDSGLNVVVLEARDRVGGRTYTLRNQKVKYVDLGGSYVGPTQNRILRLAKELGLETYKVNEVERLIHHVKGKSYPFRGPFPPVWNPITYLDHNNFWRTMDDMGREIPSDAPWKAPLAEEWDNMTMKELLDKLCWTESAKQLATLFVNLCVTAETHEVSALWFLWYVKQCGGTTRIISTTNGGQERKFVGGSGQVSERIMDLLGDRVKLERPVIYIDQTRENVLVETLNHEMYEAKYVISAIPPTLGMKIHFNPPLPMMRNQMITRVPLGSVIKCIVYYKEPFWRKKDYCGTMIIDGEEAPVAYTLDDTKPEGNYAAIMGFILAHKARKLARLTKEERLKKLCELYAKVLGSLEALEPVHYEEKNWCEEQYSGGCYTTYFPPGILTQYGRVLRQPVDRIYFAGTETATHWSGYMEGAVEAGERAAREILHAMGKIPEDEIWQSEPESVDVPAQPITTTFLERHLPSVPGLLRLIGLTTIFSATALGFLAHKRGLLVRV

Homo sapiens = species on record: Homo sapiens; experiment: Selectivity index, ratio of IC50 for inhibition of MAO-B (unknown origin) to IC50 for inhibition of MAO-A (unknown origin)
Method in brief: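 Amplex Red coupled assay. Test sample was preincubated with MAO-A or MAO-B at 37 °C for 15 min. p-Tyramine substrate working solution was added, with HRP converting the H2O2 formed to resorufin, for a further 15 min at 37 °C. Fluorescence read at Ex 545/Em 590 nm. […] SI = MAO-B IC50 / MAO-A IC50.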

[4] = Cytotoxicity against human L02 cells assessed as reduction in cell growth measured after 48 hrs by MTT assay; format: toxicity, cell-based
Method in brief: (§1)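 MTT assay: PC12, SH-SY5Y or L02 cells at 5.0 × 10^3 per well were grown for 24 h, treated with compound dilutions from 10 mM DMSO stocks, and cultured 48 h. MTT was then added for 4 h at 37 °C, formazan dissolved in DMSO, and absorbance read at 570 nm. Viability is relative to blank control; IC50 from three repeats. Media contained 10% FBS.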

[5] = Cytotoxicity against human SH-SY5Y cells assessed as reduction in cell growth measured after 48 hrs by MTT assay; format: toxicity, cell-based; method in brief: as §1
[6] = Cytotoxicity against rat PC-12 cells assessed as reduction in cell growth measured after 48 hrs by MTT assay; format: toxicity, cell-based; method in brief: as §1
Mus musculus [7] = experiment: Antidepressant activity in reserpine-induced mouse assessed as downregulation of 5-HT2AR expression at 20 mg/kg pretreated with reserpine for 3 days followed by compound addition on day 4 to 10 by Western blot analysis; format: functional, organism-based; conditions: time 6.0 day
Method in brief: (§2)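 ICR mice given reserpine 1 mg/kg i.p. for 3 consecutive days, then treated daily on days 4–10 (saline 10 mL/kg as vehicle control). Whole-brain protein quantified by BCA, diluted to 3 mg/mL, 10 μL run on 4–20% SDS-PAGE, transferred, blocked, primary antibody 4 °C overnight, secondary 1 h room temperature. Relative 5-HT1AR and 5-HT2AR levels, mean ± SD, n = 3.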

Mus musculus [8] = experiment: Antidepressant activity in reserpine-induced mouse assessed as increase in 5-HT1AR expression at 20 mg/kg pretreated with reserpine for 3 days followed by compound addition on day 4 to 10 by Western blot analysis; format: functional, organism-based; conditions: time 6.0 day; method in brief: as §2

| Structure (SMILES) | fold change (FC) [1] | IC50 [2] | IC50 [3] | Ratio IC50 (Homo sapiens) | IC50 at 48 h [4] | IC50 at 48 h [5] | IC50 at 48 h [6] | Activity (Mus musculus [7]) | Activity (Mus musculus [8]) |
| --- | --- | --- | --- | --- | --- | --- | --- | --- | --- |
| O=C1c2ccccc2-c2nccc3cc(OCCCN4CCN(c5ccccc5Cl)CC4)cc1c23 | 1.886 | 0.361 µM | 15.1 µM | 41.9 | > 100 µM | > 10 µM | > 10 µM |  |  |
| O=C1c2ccccc2-c2nccc3cc(OCCCCN4CCN(c5ccccc5Cl)CC4)cc1c23 | 2.575 | 0.503 µM | 12.7 µM | 25.3 | > 100 µM | > 10 µM | > 10 µM |  |  |
| O=C1c2ccccc2-c2nccc3cc(O)cc1c23 | 2.675 | 1.26 µM | 23.5 µM | 18.6 |  |  |  |  |  |
| O=C1c2ccccc2-c2nccc3cc(OCCCN4CCN(c5ccccc5F)CC4)cc1c23 | 0.038 | 0.005 µM | 1.01 µM | 202 | > 100 µM | > 10 µM | > 10 µM |  |  |
| O=C1c2ccccc2-c2nccc3cc(OCCCCN4CCN(c5ccccc5)CC4)cc1c23 | 1.341 | 0.049 µM | 3.42 µM | 69.8 | > 100 µM | > 10 µM | > 10 µM |  |  |
| O=C1c2ccccc2-c2nccc3cc(OCCCCCN4CCN(c5cccc(Cl)c5Cl)CC4)cc1c23 | 0.049 | 0.006 µM | 0.89 µM | 148 | > 100 µM | > 10 µM | > 10 µM |  |  |
| O=C1c2ccccc2-c2nccc3cc(OCCCN4CCN(c5cccc(Cl)c5Cl)CC4)cc1c23 | 0.055 | 0.011 µM | 1.53 µM | 139 | > 100 µM | > 10 µM | > 10 µM |  |  |
| CNCCC(Oc1ccc(C(F)(F)F)cc1)c1ccccc1 (centres undefined) |  |  |  |  |  |  |  | Active | Active |
| COc1ccccc1N1CCN(CCCOc2cc3c4c(nccc4c2)-c2ccccc2C3=O)CC1 | 0.2 | 0.054 µM | 3.26 µM | 60.4 | > 100 µM | > 10 µM | > 10 µM |  |  |
| O=C1c2ccccc2-c2nccc3cc(OCCCCN4CCN(c5cccc(Cl)c5Cl)CC4)cc1c23 | 0.578 | 0.072 µM | 2.16 µM | 30 | > 100 µM | > 10 µM | > 10 µM |  |  |
| O=C1c2ccccc2-c2nccc3cc(OCCCCCN4CCN(c5ccccc5Cl)CC4)cc1c23 | 1.804 | 0.086 µM | 4.19 µM | 48.7 | > 100 µM | > 10 µM | > 10 µM |  |  |
| O=C1c2ccccc2-c2nccc3cc(OCCCCCN4CCN(c5ccccc5)CC4)cc1c23 | 0.06 | 0.009 µM | 1.46 µM | 162 | > 100 µM | > 10 µM | > 10 µM |  |  |
| COc1ccccc1N1CCN(CCCCOc2cc3c4c(nccc4c2)-c2ccccc2C3=O)CC1 | 0.685 | 0.091 µM | 4.28 µM | 47 | > 100 µM | > 10 µM | > 10 µM |  |  |
| O=C1c2ccccc2-c2nccc3cc(OCCCCN4CCN(c5ccccc5F)CC4)cc1c23 | 0.048 | 0.008 µM | 1.49 µM | 186 | > 100 µM | > 10 µM | > 10 µM |  |  |
| COc1ccccc1N1CCN(CCCCCOc2cc3c4c(nccc4c2)-c2ccccc2C3=O)CC1 | 0.142 | 0.014 µM | 1.38 µM | 98.6 | > 100 µM | > 10 µM | > 10 µM |  |  |
| O=C1c2ccccc2-c2nccc3cc(OCCCN4CCN(c5ccccc5)CC4)cc1c23 | 0.069 | 0.009 µM | 0.85 µM | 94.4 | > 100 µM | > 10 µM | > 10 µM |  |  |
